Source: PubChem BioAssay
ALR H2O2 inh: blocks human ALR sulfhydryl oxidase activity | purified ALR, DTT oxidation, H2O2 HRP-luminol luminescence | P55789 | inhibition, % (no concentration beside the values) | 290,000 tested, 3.8% active;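 active = mean replicate inhibition above about 79%, with every replicate also reaching it, limit read from the data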
SUMO HTRF inh: blocks human SUMOylation mediated by UBC9; HTRF SUMOylation assay, SAE1/SAE2 + UBC9, in vitro; inhibition, % at 35 µM; 290,000 tested, 0.36% active; AID 2006; in the data active = inhibition above about 50%, passing the limit was not always enough
Target sequence (P63279 whole entry, looked up): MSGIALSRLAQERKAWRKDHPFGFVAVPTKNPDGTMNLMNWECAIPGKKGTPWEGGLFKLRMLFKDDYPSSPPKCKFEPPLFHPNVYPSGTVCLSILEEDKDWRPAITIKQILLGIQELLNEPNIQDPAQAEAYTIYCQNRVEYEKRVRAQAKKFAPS
UBC13 inh: blocks human UBC13 polyubiquitin chain formation. AID 485273. inhibition, % at 20 µM. P61088. 330,000 tested, 0.47% active. TR-FRET; in the data active = inhibition above about 45%, passing the limit was not always enough
Target sequence (P61088 whole entry, looked up): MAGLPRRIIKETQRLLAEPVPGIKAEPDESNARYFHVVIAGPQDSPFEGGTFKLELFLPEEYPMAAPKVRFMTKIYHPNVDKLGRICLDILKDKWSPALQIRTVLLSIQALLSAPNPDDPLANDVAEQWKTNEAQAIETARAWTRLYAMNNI
RBBP9 inhibitor: blocks human serine hydrolase RBBP9; recombinant RBBP9, FP-Rh probe fluorescence polarization; 220,000 tested, 0.2% active; inhibition, % at 7.94 µM; O75884;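 active = inhibition above the campaign mean of all tested compounds plus 3 SD, cut at about 14% in these data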;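 note: plate controls were DMSO wells with RBBP9 for no effect and wells lacking RBBP9 protein for full effect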
Target sequence (O75884 whole entry, looked up): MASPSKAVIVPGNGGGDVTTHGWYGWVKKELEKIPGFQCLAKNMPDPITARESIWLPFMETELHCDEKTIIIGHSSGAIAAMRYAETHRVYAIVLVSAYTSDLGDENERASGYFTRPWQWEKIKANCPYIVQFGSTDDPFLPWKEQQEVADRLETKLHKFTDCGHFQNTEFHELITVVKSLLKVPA
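Assay system: recombinant human RBBP9; Reagent: Serine-hydrolase probe FP-Rh, 375 nM pre-mixing; Doses: 7.94 µM single dose, 0.794% DMSO; Incubation: 30 min then 45 min, 25 °C; Detection: fluorescence polarization (mP), excitation 525 nm, emission 598 nm; Evaluation: percent inhibition from mP, scaled between DMSO and no-protein wells.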
PREPL inhibitor: human PREPL enzyme inhibition; Q4J6C6; inhibition, % at 5.96 µM; 320,000 tested, 0.68% active; recombinant PREPL, fluorescence polarization activity-based probe; in the data active = inhibition above about 43%;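 note: 0% = enzyme with DMSO and 100% = wells lacking enzyme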
Rin1 Abl inh: human Rin1-Abl interaction inhibition. P00519+Q13671. TR-FRET Rin1/Abl binding, biochemical. inhibition, % at 7.35 µM. 360,000 tested, 0.4% active; in the data active = inhibition above about 5%, passing the limit was not always enough
An asterisk follows results filed as active; ? = inconclusive; . = not tested or not shown. In the library only some 4.3% were active in any assay of this set; here they are far more common.

SMILES	ALR H2O2 inh	SUMO HTRF inh	UBC13 inh	RBBP9 inhibitor	PREPL inhibitor	Rin1 Abl inh
CC(=O)CSc1cc(-c2ccccc2)nc2ncnn12	98*	-2	16	-10	3	-2
O=C(c1ccccc1Cl)N1N=C(c2cccs2)CC1c1cccc(O)c1 (centres undefined)	-1	6	?	.	-1	4
O=C(/C=C/c1ccco1)Nc1sc2c(c1C(=O)O)CCC2	98*	-8	-3	-7	10	4
O=C(NNC(=S)NC(=O)c1cccnc1)c1ccc(F)cc1	98*	15	-1	-7	7	-3
O=C(N/N=C/c1cc(Cl)cc(Cl)c1O)c1ccncc1	1	58*	-27	4	15	-1
N#CC(C#N)=C(N)/C(C#N)=C/c1cc(O)c(O)c(O)c1	96*	.	1	.	6	-1
COc1ccc(NC(=O)CC2Nc3cccc4cccc(c34)NC2=O)cc1 (centres undefined)	100*	?	-5	11	23	4
COc1cc(C(=O)ON=C2C(C)=CC(=O)C=C2C)cc(OC)c1OC	99*	-33	-7	-1	17	0
O=C(c1cccn2c(=O)c3cc(Br)ccc3nc12)N1CCN(c2ccccn2)CC1	.	14	8	-3	-1	-1
CCOC(=O)c1c(N)sc2c(OC)c(Br)ccc12	99*	-16	14	-8	2	-4
CCCc1[nH]nc2c1C(c1ccccc1OC)C(C#N)=C(N)O2 (centres undefined)	42	-20	3	-16	-7	-1
COc1cccc(NC(=S)NNC(=O)C(C)n2nc(C)c([N+](=O)[O-])c2C)c1 (centres undefined)	84*	-36	2	2	9	6
Cc1ccc(S(=O)(=O)N2C[C@H]3[C@H]4C(=O)N(Cc5ccccc5)C(=O)[C@H]4CC(=O)[C@H]3[C@@H]2c2ccccc2Cl)cc1	.	.	.	.	.	5
O=C(O)CNC(=O)CC1S/C(=N/N=C2/NC(=O)CS2)NC1=O (centres undefined)	90*	11	-34	-11	1	2
O=C(CSc1ccccc1)N1CCCC(Nc2ccccc2)C1 (centres undefined)	66	-6	5	.	-5	-3
O=C1[C@@H]2Cc3c([nH]c4ccccc34)C(c3ccccc3)N2C(=O)CN1CCO (some centres undefined)	54	-16	2	.	-3	4
Cn1c(-c2ccc(C=O)s2)nc2c3ccccc3c3ccccc3c21	-52	97*	-5	-8	14	-3
CCc1nc2ccc(C(=O)NCCOc3ccc(OC)cc3)cn2c1N(C)Cc1cccs1	.	.	.	.	.	-1
O=C(O)C12CC3CC(C1)CC(n1ncc(NCc4ccccc4)c(Cl)c1=O)(C3)C2	3	-5	3	-5	-1	-1
O=C(Nc1ccccc1)c1nc[nH]c1C(=O)NCc1ccccc1	3	.	6	.	-1	2
Cc1ccc(NC(=O)CN2C(=O)S/C(=C/c3ccc(-c4cc(C(=O)O)ccc4C)o3)C2=O)cc1C	-20	84*	-21	7	-4	4
Cc1ccc(NC(=O)CSc2nnnn2C2CCCC2)cc1S(=O)(=O)N1CCOCC1	-7	.	4	.	4	2
COc1ccc(NC(=O)Cn2c(=O)oc3cc(S(=O)(=O)N4CCCC4)ccc32)cc1	-4	8	-3	.	12	0
O=C(C1CCCCC1)N1CCN=C1SCc1cccnc1	100*	-2	6	-8	-7	-1
O=c1[nH]cnc(CN2CCCCC2)c1O	.	.	.	.	.	4
SMILES	ALR H2O2 inh	SUMO HTRF inh	UBC13 inh	RBBP9 inhibitor	PREPL inhibitor	Rin1 Abl inh
COc1ccc(-c2cnnc(N/N=C/c3ccc(O)cc3)n2)cc1	3	13	-22	-6	3	3
CCNC(=S)NNC(=O)c1cc(-c2cccnc2)nc2ccccc12	88*	-6	-4	-8	3	3
Cc1ccc(NC(=O)Cn2c(=O)oc3cc(S(=O)(=O)N4CCC(C)CC4)ccc32)cc1C	.	50*	-10	-4	-11	-2
COc1ccccc1C(C)NC(=O)c1cc(=O)[nH]c2ccccc12 (centres undefined)	0	9	-4	.	11	2
O=C(O)/C(=C\c1cccc(OCc2ccccc2)c1)c1ccc(F)cc1	.	4	-7	.	-13	-1
CC(Sc1nncn1C)C(=O)Nc1ccc(N2CCCCC2)cc1 (centres undefined)	92*	.	-2	.	10	1
COc1c(C)cccc1C(=O)Nc1ccc(CN2CCCCC2)cc1	94*	-8	16	-5	0	-1
CC(C)(C)c1ccc(N/N=C(\C#N)S(=O)(=O)C(C)(C)C)cc1	4	-3	-15	-6	-5	-1
NC(=S)N/N=C\c1ccccc1OCc1ccccc1	4	-7	7	-5	-5	3
O=C(O)/C=C/C(=O)Nc1ccc(Cc2ccc(NC(=O)/C=C/C(=O)O)cc2)cc1	99*	-6	-1	1	2	1
CCOC(=O)C(C)On1c(-c2ccccc2)nc2ccc([N+](=O)[O-])cc21 (centres undefined)	97*	33	2	2	10	0
COC(=O)Cc1csc(Nc2ccccc2)n1	.	8	7	-8	0	1
O=C(Nc1ccccc1N1CCCC1)c1ccccc1Cl	99*	-11	8	.	3	3
CCOC(=O)c1ccc(NC(=O)c2c(NC(=O)CCC(=O)O)sc3c2CCCCC3)cc1	-5	8	-3	-7	-1	-1
CCCc1c(O)nc(SCC(=O)N2CCCCC2)[nH]c1=O	88*	18	1	.	10	0
O=C(c1ccc([N+](=O)[O-])cc1)N1CCN=C1SCc1ccccc1	.	7	14	2	12	-3
CC(C)c1ccc(C2c3[nH]c4ccccc4c3C[C@H]3C(=O)N(c4ccccc4C(=O)N4CCC(C(=O)O)CC4)C(=O)N23)cc1 (some centres undefined)	98*	16	-16	.	-2	1
CC1CCCCC1NC(=O)Cn1ncc2ccccc21 (centres undefined)	97*	-1	-12	7	5	-5
CC1(C)C[C@H]2C3=CCC4[C@@]5(C)CC[C@H](O)[C@@](C)(CO)C5CC[C@@]4(C)[C@]3(C)C[C@@H](O)[C@@]2(CO)[C@@H](O)[C@@H]1O (some centres undefined)	-11	.	12	.	8	2
O=C(O)C1OC(Oc2c(-c3ccc(O)c(O)c3)oc3cc(O)cc(O)c3c2=O)C(O)C(O)C1O (centres undefined)	99*	17	-10	-12	4	.
O=S1c2ccccc2Nc2ccccc21	87*	.	-12	.	18	0
O=C(NCc1cccnc1)C(=O)NCC(c1ccco1)N1CCN(c2ccccc2)CC1 (centres undefined)	98*	9	-3	0	-25	3
COc1cc(/C=N/NC(=O)C(C)Nc2n[nH]c(=O)[nH]c2=O)ccc1O (centres undefined)	99*	5	-13	3	-3	-2
Cc1noc(C)c1CSc1nc2ccccc2n1CCc1ccccc1	95*	0	-6	-2	7	-2
Cc1ccc(NC(=O)CSCC#N)cc1Cl	99*	12	-5	7	-6	1
CC(=O)N1c2c(cc(Br)cc2S(=O)(=O)N2CCN(c3ccccc3F)CC2)CC1C (centres undefined)	1	12	3	.	-29	5
Cc1cccc(N2CC(C(=O)Nc3nnc(SCc4ccccn4)s3)CC2=O)c1 (centres undefined)	-17	16	-1	.	0	1
Cc1nccn1CCC(=O)Nc1ccc(Cl)cc1	-10	16	2	-10	-5	-1
COCCn1c(-c2cccc([N+](=O)[O-])c2)nc2c1c(=O)[nH]c(=O)n2Cc1ccccc1	99*	7	-22	-1	4	1
O=S1(=O)CC(N2CCC(c3ccccc3)CC2)CN1Cc1ccccc1 (centres undefined)	.	.	.	.	.	1
